ChEMBL document CHEMBL1126108, “Quisqualic acid analogues: synthesis of beta-heterocyclic 2-aminopropanoic acid derivatives and their activity at a novel quisqualate-sensitized site” (J Med Chem, 1992)

Assays:
Format in all cases: functional
Rattus norvegicus [1] = organism: Rattus norvegicus; assay: Sensitization effect was determined
Rattus norvegicus [2] = organism: Rattus norvegicus; assay: Inhibitory concentration against evoked synaptic field potential of CA1 neurons in absence of quisqualic acid from rat hippocampus
How it was run: (§1)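 Transverse 500-µm hippocampal slices from 30–100-day-old male Sprague-Dawley rats, submerged in oxygenated medium at 34 °C. Field potentials evoked by stimulating the Schaffer collaterals. Compound started at a subthreshold level and doubled every 4 min until the response fell >70% or exceeded 10 mM. IC50 was interpolated from fractional peak amplitude versus log concentration. Sequence included a 16 µM L-quisqualate exposure between tests.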

Rattus norvegicus [3] = organism: Rattus norvegicus; assay: Inhibitory concentration against evoked synaptic field potential of CA1 neurons in presence of 16 uM quisqualic acid from rat hippocampus; how it was run: as §1

SMILES	Sensitisation (Rattus norvegicus [1])	IC50 (Rattus norvegicus [2]; Rattus norvegicus)	IC50 (Rattus norvegicus [3]; Rattus norvegicus)	IC50 (Rattus norvegicus [2])	IC50 (Rattus norvegicus [3])
N[C@H](CCP(=O)(O)O)C(=O)O	17	2600 µM	152 µM		
CN1C(=O)C=C(C[C@H](N)C(=O)O)C1=O	14	95 µM	6.8 µM		
N[C@H](Cn1oc(=O)[nH]c1=O)C(=O)O	7.5	78 µM	10 µM		
N[C@@H](CCP(=O)(O)O)C(=O)O	33	1800 µM	55 µM		
N[C@@H](CC1=CC(=O)NC1=O)C(=O)O	2.2	21 µM	9.5 µM		
N[C@@H](CC1=CC(=O)N(CC(=O)O)C1=O)C(=O)O	7.7				
NC(CN1CC(=O)NC1=O)C(=O)O (configuration not stated)	1.7	1.4 µM	0.8 µM		
N[C@@H](CC1CC(=O)NC1=O)C(=O)O (stereo in doubt; 5a)				> 10000 µM	> 10000 µM
N[C@@H](CC1CC(=O)NC1=O)C(=O)O (stereo in doubt; 5b)	1.3			9200 µM	6800 µM
N[C@@H](Cn1oc(=O)[nH]c1=O)C(=O)O [QUISQUALATE]	1.3	3.9 µM	2.9 µM		
